Assay results as given in ChEMBL document CHEMBL4371014, “Novel Allosteric Ligands of γ-Aminobutyric Acid Transporter 1 (GAT1) by MS Based Screening of Pseudostatic Hydrazone Libraries” (J Med Chem, 2018).

Target: Sodium- and chloride-dependent GABA transporter 1 (Mus musculus) (UniProt P31648)
Experiment: Inhibition of NO711 binding to mouse GAT1 expressed in HEK293 cell membranes assessed as residual binding at 1 uM preincubated for 4 hrs followed by NO711 addition and measured after 40 mins by LC-ESI-MS/MS analysis relative to control
Method in brief: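 Single hydrazones formed in situ in the presence of mouse GAT1 from one aldehyde (1.0 µM) and hydrazine (200 µM). Formation ran 4 h, then NO711 MS marker was added for 40 min. Specifically bound NO711 was freed from the target and quantified by LC-ESI-MS/MS. Results are % remaining specific binding, means±SD of four replicates.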

| Structure (SMILES) | Activity |
| --- | --- |
| COc1cc(C=O)cc(OC)c1O | 99% |
| COc1cc(F)ccc1-c1ccccc1C=O | 101% |
| COc1ccc(C=O)cc1 | 98% |
| COc1ccc(F)cc1-c1ccccc1C=O | 108% |
| COc1cccc(F)c1-c1ccccc1C=O | 112% |
| COc1ccccc1C=O | 108% |
| Cc1ccc(-c2cccc(C=O)c2)cc1 | 104% |
| Cc1ccc(-c2ccsc2C=O)c(C)c1 | 124% |
| Cc1ccc(-c2ccsc2C=O)cc1 | 109% |
| Cc1cccc2cc(C=O)c(Cl)nc12 | 103% |
| Cc1ccccc1-c1ccsc1C=O | 93% |
| Cc1ccsc1-c1ccccc1C=O | 105% |
| Cc1ccsc1-c1sc(C=O)cc1C | 106% |
| Cn1c(C=O)ccc1-c1ccc(Cl)cc1 | 101% |
| Cn1cnnc1Sc1ccc(C=O)o1 | 86% |
| Nc1ncc(-c2ccccc2C=O)cn1 | 121% |
| O=Cc1cc(Br)co1 | 126% |
| O=Cc1ccc(-c2cc(C(F)(F)F)cc(C(F)(F)F)c2)o1 | 103% |
| O=Cc1ccc(-c2cc(C(F)(F)F)ccc2Cl)o1 | 88% |
| O=Cc1ccc(-c2ccc(Br)cc2)o1 | 97% |
| O=Cc1ccc(-c2ccc(C(F)(F)F)cc2Cl)o1 | 98% |
| O=Cc1ccc(-c2ccc(Cl)cc2)o1 | 75% |
| O=Cc1ccc(-c2ccc(Cl)cc2)s1 | 107% |
| O=Cc1ccc(-c2ccc(Cl)cc2Cl)o1 | 97% |
| O=Cc1ccc(-c2ccc(Cl)cc2F)o1 | 97% |

| Structure (SMILES) | Activity |
| --- | --- |
| O=Cc1ccc(-c2ccc(Cl)cc2[N+](=O)[O-])o1 | 72% |
| O=Cc1ccc(-c2ccc(F)c(C(F)(F)F)c2)o1 | 99% |
| O=Cc1ccc(-c2cccc(C(F)(F)F)c2)o1 | 70% |
| O=Cc1ccc(-c2cccc(Cl)c2)o1 | 103% |
| O=Cc1ccc(-c2cccc3ccccc23)o1 | 92% |
| O=Cc1ccc(-c2ccccc2)[nH]1 | 98% |
| O=Cc1ccc(-c2ccccc2)o1 | 82% |
| O=Cc1ccc(-c2ccccc2)s1 | 112% |
| O=Cc1ccc(-c2ccccc2Br)o1 | 129% |
| O=Cc1ccc(-c2ccccc2C(F)(F)F)o1 | 90% |
| O=Cc1ccc(-c2ccccc2Cl)o1 | 99% |
| O=Cc1ccc(-c2ccccc2OC(F)(F)F)o1 | 88% |
| O=Cc1ccc(-c2ccn[nH]2)o1 | 93% |
| O=Cc1ccc(Br)o1 | 127% |
| O=Cc1ccc(C#Cc2ccccc2)s1 | 90% |
| O=Cc1ccc(I)o1 | 115% |
| O=Cc1ccc([N+](=O)[O-])cc1 | 113% |
| O=Cc1ccc2ccccc2n1 | 114% |
| O=Cc1ccc[nH]1 | 107% |
| O=Cc1cccc(-c2ccc(Cl)cc2)c1 | 108% |
| O=Cc1cccc(-c2ccc(F)cc2)c1 | 122% |
| O=Cc1cccc(-c2ccccc2)c1 | 111% |
| O=Cc1cccc(Oc2ccccc2)c1 | 109% |
| O=Cc1ccccc1-c1cc(F)cc(F)c1 | 112% |
| O=Cc1ccccc1-c1cc(F)ccc1F | 98% |

| Structure (SMILES) | Activity |
| --- | --- |
| O=Cc1ccccc1-c1ccc(F)cc1F | 97% |
| O=Cc1ccccc1-c1cccc(F)c1F | 107% |
| O=Cc1ccccc1-c1cccnc1 | 119% |
| O=Cc1ccccc1-c1cccs1 | 107% |
| O=Cc1ccccc1-c1ccsc1 | 106% |
| O=Cc1ccccc1-n1cccc1 | 92% |
| O=Cc1cccn1-c1ccc(C(F)(F)F)cc1 | 87% |
| O=Cc1ccco1 | 107% |
| O=Cc1cccs1 | 118% |
| O=Cc1ccnc2ccccc12 | 100% |
| O=Cc1cnc(-c2ccc3ccccc3c2)nc1 | 110% |
| O=Cc1cnc(-c2cccc3ccccc23)nc1 | 124% |
| O=Cc1cnc(-c2ccccc2)nc1 | 113% |
| O=Cc1cnc(-c2ccccc2F)nc1 | 116% |
| O=Cc1cnc(-c2ccccn2)nc1 | 106% |
| O=Cc1cnc(-c2ccco2)nc1 | 118% |
| O=Cc1cnc(-c2cccs2)nc1 | 103% |
| O=Cc1cnc(N2CCCCC2)nc1 | 108% |
| O=Cc1cnc(NCc2ccccc2)nc1 | 118% |
| O=Cc1cnc(SCc2ccccc2)nc1 | 116% |
| O=Cc1cncnc1 | 118% |
| O=Cc1csc2ccccc12 | 77% |
| O=Cc1sccc1-c1ccc(C(F)(F)F)cc1C(F)(F)F | 129% |
| O=Cc1sccc1-c1ccc(Cl)cc1 | 113% |
| O=Cc1sccc1-c1ccc(Cl)cc1Cl | 116% |

| Structure (SMILES) | Activity |
| --- | --- |
| O=Cc1sccc1-c1ccc(F)cc1F | 118% |
| O=Cc1sccc1-c1ccccc1 | 113% |
| O=Cc1sccc1-c1ccccc1Cl | 121% |
| O=Cc1sccc1-c1ccccc1F | 121% |
| O=Cc1sccc1-n1cccc1 | 82% |
| COc1cc(F)ccc1-c1ccccc1/C=N/NC[C@@H]1CNC[C@H](C(=O)O)C1 (racemic) | 80% |
| COc1ccc(/C=N/NC[C@@H]2CNC[C@H](C(=O)O)C2)cc1 (racemic) | 85% |
| COc1ccc(F)cc1-c1ccccc1/C=N/NC[C@@H]1CNC[C@H](C(=O)O)C1 (racemic) | 72% |
| COc1cccc(F)c1-c1ccccc1/C=N/NC[C@@H]1CNC[C@H](C(=O)O)C1 (racemic) | 70% |
| COc1ccccc1/C=N/NC[C@@H]1CNC[C@H](C(=O)O)C1 (racemic) | 85% |
| Cc1ccc(-c2ccsc2/C=N/NC[C@@H]2CNC[C@H](C(=O)O)C2)c(C)c1 (racemic) | 80% |
| Cc1ccsc1-c1sc(/C=N/NC[C@@H]2CNC[C@H](C(=O)O)C2)cc1C (racemic) | 74% |
| O=C(O)[C@H]1CNC[C@@H](CN/N=C/c2ccc(-c3ccc(Cl)cc3)o2)C1 (racemic) | 56% |
| O=C(O)[C@H]1CNC[C@@H](CN/N=C/c2ccc(-c3ccc(Cl)cc3Cl)o2)C1 (racemic) | 40% |
| O=C(O)[C@H]1CNC[C@@H](CN/N=C/c2ccc(-c3ccc(Cl)cc3F)o2)C1 (racemic) | 67% |
| O=C(O)[C@H]1CNC[C@@H](CN/N=C/c2ccc(-c3ccc(Cl)cc3[N+](=O)[O-])o2)C1 (racemic) | 37% |
| O=C(O)[C@H]1CNC[C@@H](CN/N=C/c2ccc(-c3ccc(F)c(C(F)(F)F)c3)o2)C1 (racemic) | 36% |
| O=C(O)[C@H]1CNC[C@@H](CN/N=C/c2ccc(-c3cccc(C(F)(F)F)c3)o2)C1 (racemic) | 38% |
| O=C(O)[C@H]1CNC[C@@H](CN/N=C/c2ccc(-c3cccc(Cl)c3)o2)C1 (racemic) | 46% |
| O=C(O)[C@H]1CNC[C@@H](CN/N=C/c2ccc(-c3ccccc3)o2)C1 (racemic) | 68% |
| O=C(O)[C@H]1CNC[C@@H](CN/N=C/c2ccc(-c3ccccc3C(F)(F)F)o2)C1 (racemic) | 49% |
| O=C(O)[C@H]1CNC[C@@H](CN/N=C/c2ccc(-c3ccccc3Cl)o2)C1 (racemic) | 48% |
| O=C(O)[C@H]1CNC[C@@H](CN/N=C/c2ccc(-c3ccccc3OC(F)(F)F)o2)C1 (racemic) | 66% |
| O=C(O)[C@H]1CNC[C@@H](CN/N=C/c2ccc(-c3ccn[nH]3)o2)C1 (racemic) | 81% |
| O=C(O)[C@H]1CNC[C@@H](CN/N=C/c2ccc(C#Cc3ccccc3)s2)C1 (racemic) | 51% |

| Structure (SMILES) | Activity |
| --- | --- |
| O=C(O)[C@H]1CNC[C@@H](CN/N=C/c2ccc([N+](=O)[O-])cc2)C1 (racemic) | 83% |
| O=C(O)[C@H]1CNC[C@@H](CN/N=C/c2ccc3ccccc3n2)C1 (racemic) | 81% |
| O=C(O)[C@H]1CNC[C@@H](CN/N=C/c2cccc(-c3ccccc3)c2)C1 (racemic) | 52% |
| O=C(O)[C@H]1CNC[C@@H](CN/N=C/c2cccc(Oc3ccccc3)c2)C1 (racemic) | 46% |
| O=C(O)[C@H]1CNC[C@@H](CN/N=C/c2ccccc2-c2cc(F)cc(F)c2)C1 (racemic) | 90% |
| O=C(O)[C@H]1CNC[C@@H](CN/N=C/c2ccccc2-c2cc(F)ccc2F)C1 (racemic) | 73% |
| O=C(O)[C@H]1CNC[C@@H](CN/N=C/c2ccccc2-c2ccc(F)cc2F)C1 (racemic) | 66% |
| O=C(O)[C@H]1CNC[C@@H](CN/N=C/c2ccccc2-c2cccc(F)c2F)C1 (racemic) | 58% |
| O=C(O)[C@H]1CNC[C@@H](CN/N=C/c2ccccc2-c2cccnc2)C1 (racemic) | 93% |
| O=C(O)[C@H]1CNC[C@@H](CN/N=C/c2ccccc2-c2cccs2)C1 (racemic) | 87% |
| O=C(O)[C@H]1CNC[C@@H](CN/N=C/c2ccccc2-n2cccc2)C1 (racemic) | 91% |
| O=C(O)[C@H]1CNC[C@@H](CN/N=C/c2cccn2-c2ccc(C(F)(F)F)cc2)C1 (racemic) | 75% |
| O=C(O)[C@H]1CNC[C@@H](CN/N=C/c2ccnc3ccccc23)C1 (racemic) | 74% |
| O=C(O)[C@H]1CNC[C@@H](CN/N=C/c2csc3ccccc23)C1 (racemic) | 82% |
| O=C(O)[C@H]1CNC[C@@H](CN/N=C/c2sccc2-c2ccc(C(F)(F)F)cc2C(F)(F)F)C1 (racemic) | 88% |
| O=C(O)[C@H]1CNC[C@@H](CN/N=C/c2sccc2-c2ccc(Cl)cc2)C1 (racemic) | 80% |
| O=C(O)[C@H]1CNC[C@@H](CN/N=C/c2sccc2-c2ccc(Cl)cc2Cl)C1 (racemic) | 81% |
| O=C(O)[C@H]1CNC[C@@H](CN/N=C/c2sccc2-c2ccc(F)cc2F)C1 (racemic) | 80% |
| O=C(O)[C@H]1CNC[C@@H](CN/N=C/c2sccc2-c2ccccc2)C1 (racemic) | 85% |
| O=C(O)[C@H]1CNC[C@@H](CN/N=C/c2sccc2-c2ccccc2Cl)C1 (racemic) | 84% |
| O=C(O)[C@H]1CNC[C@@H](CN/N=C/c2sccc2-c2ccccc2F)C1 (racemic) | 84% |
| O=C(O)[C@H]1CNC[C@@H](CN/N=C/c2sccc2-n2cccc2)C1 (racemic) | 86% |
